# Measured values as given in ChEMBL document CHEMBL1141268, “Glycogen synthase kinase-3 (GSK-3) inhibitory activity and structure-activity relationship (SAR) studies of the manzamine alkaloids. Potential for Alzheimer's disease” (J Nat Prod, 2007).
# Active and inactive are the calls of the source. The rule behind the calls is not given here.
# Tests used:
# [1] = target: T1, Glycogen synthase kinase-3 beta (Homo sapiens, UniProt P49841); assay: Inhibition of human recombinant GSKbeta
# Method in brief: (§1)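 Recombinant human GSK-3β in 11 mM MOPS pH 7.4, 0.2 mM EDTA, 1.25 mM EGTA, 26.25 mM MgCl2, 0.25 mM orthovanadate. Substrate was 62.5 µM GS-2 peptide, with γ-[33P]ATP plus unlabeled ATP at 12.5 µM final. Reaction ran 30 min at 30 °C. Aliquots were spotted on P81 phosphocellulose, washed and scintillation-counted. IC50 came from nonlinear regression of inhibition curves.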
# Target sequence in this assay (P49841 whole entry): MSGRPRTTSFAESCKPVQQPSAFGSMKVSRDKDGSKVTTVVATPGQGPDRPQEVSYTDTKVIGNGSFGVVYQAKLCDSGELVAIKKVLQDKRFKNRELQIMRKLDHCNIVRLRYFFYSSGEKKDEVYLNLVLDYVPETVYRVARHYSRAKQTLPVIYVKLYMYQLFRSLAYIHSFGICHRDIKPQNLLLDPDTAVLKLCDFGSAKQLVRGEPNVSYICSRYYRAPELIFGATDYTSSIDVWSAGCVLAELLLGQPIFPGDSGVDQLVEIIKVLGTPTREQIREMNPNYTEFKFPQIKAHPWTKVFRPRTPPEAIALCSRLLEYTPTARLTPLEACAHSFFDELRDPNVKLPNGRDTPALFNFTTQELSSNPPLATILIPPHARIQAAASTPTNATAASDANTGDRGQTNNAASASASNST
# [2] = target: T1, Glycogen synthase kinase-3 beta; assay: Inhibition of human recombinant GSKbeta at 25 uM; method in brief: as §1
# Target sequence in this assay (P49841 whole entry, looked up): as the sequence (P49841 whole entry) above
# [3] = Inhibition of recombinant PKA
# Method in brief: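 Recombinant PKA catalytic subunit in ADBI buffer with Kemptide substrate and 35 µM unlabeled ATP. Incubated 20 min; otherwise as the other kinase assays (γ-[33P]ATP, P81 filter binding, scintillation counting).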
# [4] = Inhibition of recombinant MAPK
# Method in brief: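 ERK1 (recombinant MAP kinase) in ADBI buffer (20 mM MOPS pH 7.2, 25 mM β-glycerol phosphate, 5 mM EGTA, 1 mM sodium orthovanadate) with 10 µg myelin basic protein as substrate. ATP at 20 µM final. Incubated 15 min; otherwise as the GSK-3β radiometric P81 filter assay.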
# [5] = target: Glycogen synthase kinase-3 alpha (Homo sapiens) (UniProt P49840); assay: Inhibition of recombinant GSKalpha
# Glycogen synthase kinase-3 alpha (Homo sapiens), sequence (P49840 2-483 limits assumed): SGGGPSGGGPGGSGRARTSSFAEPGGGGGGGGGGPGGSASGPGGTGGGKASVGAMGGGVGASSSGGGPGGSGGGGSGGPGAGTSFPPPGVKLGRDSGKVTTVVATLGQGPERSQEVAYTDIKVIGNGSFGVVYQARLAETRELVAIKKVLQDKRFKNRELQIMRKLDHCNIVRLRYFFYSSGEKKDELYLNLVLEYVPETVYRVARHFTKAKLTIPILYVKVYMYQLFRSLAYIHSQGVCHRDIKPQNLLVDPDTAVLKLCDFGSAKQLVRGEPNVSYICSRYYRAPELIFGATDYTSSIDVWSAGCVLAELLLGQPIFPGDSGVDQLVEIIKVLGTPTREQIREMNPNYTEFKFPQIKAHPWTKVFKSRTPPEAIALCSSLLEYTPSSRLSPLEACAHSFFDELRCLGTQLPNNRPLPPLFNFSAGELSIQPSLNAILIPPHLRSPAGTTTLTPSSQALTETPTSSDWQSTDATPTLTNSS
# Method in brief: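 Recombinant GSK-3α, run as the GSK-3β radiometric protocol: MOPS pH 7.4 buffer with EDTA, EGTA, MgCl2 and orthovanadate, plus γ-[33P]ATP. GS-2 peptide at 20 µM final and ATP at 26 µM. Incubated 12 min, then P81 filter binding and scintillation counting. IC50 by nonlinear regression.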
# [6] = target: Cyclin-dependent kinase 1 (Homo sapiens) (UniProt P06493); assay: Inhibition of recombinant CDK1
# Cyclin-dependent kinase 1 (Homo sapiens), sequence (P06493 whole entry, looked up): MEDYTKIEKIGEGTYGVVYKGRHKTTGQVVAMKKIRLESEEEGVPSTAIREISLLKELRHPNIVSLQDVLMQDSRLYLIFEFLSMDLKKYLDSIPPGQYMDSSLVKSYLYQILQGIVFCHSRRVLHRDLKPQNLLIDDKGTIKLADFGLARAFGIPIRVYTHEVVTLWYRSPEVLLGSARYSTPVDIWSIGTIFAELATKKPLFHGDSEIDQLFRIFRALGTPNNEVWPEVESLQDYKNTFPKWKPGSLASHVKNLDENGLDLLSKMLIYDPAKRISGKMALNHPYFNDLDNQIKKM
# Method in brief: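 Recombinant CDK-1 in ADBI buffer (20 mM MOPS pH 7.2, 25 mM β-glycerol phosphate, 5 mM EGTA, 1 mM sodium orthovanadate). Histone H1 substrate at […] and ATP at 22 µM final. Reaction run 15 min at 30 °C.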
# [7] = target: Cyclin-dependent kinase 5/CDK5 activator 1 (Homo sapiens, UniProt Q00535); assay: Inhibition of human recombinant CDK5/p35; type: protein-complex assay
# Cyclin-dependent kinase 5/CDK5 activator 1, sequence (Q00535 whole entry): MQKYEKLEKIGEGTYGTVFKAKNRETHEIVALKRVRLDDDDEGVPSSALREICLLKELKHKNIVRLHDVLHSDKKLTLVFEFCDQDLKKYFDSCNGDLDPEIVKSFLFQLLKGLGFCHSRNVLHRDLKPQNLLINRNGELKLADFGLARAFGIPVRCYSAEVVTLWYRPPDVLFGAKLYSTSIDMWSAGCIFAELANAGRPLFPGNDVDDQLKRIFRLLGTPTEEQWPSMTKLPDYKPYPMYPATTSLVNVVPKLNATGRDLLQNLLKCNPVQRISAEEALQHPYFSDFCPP
# Cyclin-dependent kinase 5/CDK5 activator 1, sequence (Q15078 whole entry, further chain): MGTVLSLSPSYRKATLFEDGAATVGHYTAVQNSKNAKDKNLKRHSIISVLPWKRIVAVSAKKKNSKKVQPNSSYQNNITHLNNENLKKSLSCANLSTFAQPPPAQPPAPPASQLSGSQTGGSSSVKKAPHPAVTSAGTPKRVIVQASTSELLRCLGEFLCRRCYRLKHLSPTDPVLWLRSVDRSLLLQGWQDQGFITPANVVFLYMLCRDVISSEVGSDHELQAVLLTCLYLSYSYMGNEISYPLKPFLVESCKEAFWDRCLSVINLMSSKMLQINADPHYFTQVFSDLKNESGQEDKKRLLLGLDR
# Method in brief: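 Human recombinant cdk5-p35 with histone H1 substrate, run as the GSK-3β protocol: 11 mM MOPS pH 7.4, 0.2 mM EDTA, 1.25 mM EGTA, 26.25 mM MgCl2, 0.25 mM sodium orthovanadate, γ-[33P]ATP plus unlabeled ATP (12.5 µM final). Incubated 30 min at 30 °C, spotted on P81 phosphocellulose, washed, scintillation counted. IC50 by nonlinear regression of inhibition curves.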
SMILES,IC50 [1],inhibition [2],also measured
Oc1cccc2c1[nH]c1c(C3=C[C@@]4(O)CC/C=C\CCCCN5CC[C@@H]3[C@]3(CC6/C=C\CCCCN6[C@H]34)C5)nccc12 (stereo not given in full),4.8 µM,–,–
O=C1CCCN2[C@@H](CC1)C[C@]13CN4CCCC/C=C\CC[C@](O)(C=C(c5nccc6c5[nH]c5c(OS(=O)(=O)c7ccc(Cl)cc7)cccc56)C1CC4)[C@H]23 (stereo not given in full),7.2 µM,76.7%,–
O=C1CCCN2[C@@H](CC1)C[C@]13CN4CCCC/C=C\CC[C@](O)(C=C(c5nccc6c5[nH]c5ccccc56)C1CC4)[C@H]23 (stereo not given in full) [MANZAMINE E],25 µM,–,–
O[C@]12C=C(c3nccc4c3[nH]c3ccccc34)[C@@H]3CCN(CCCC/C=C\CC1)C[C@@]31C[C@@H]3/C=C\CCCCN3[C@H]12 [MANZAMINE A],10.2 µM,–,Activity [3]: inactive; Activity [4]: inactive; Activity [5]: inactive; Activity [6]: inactive; IC50 [7]: 1.5 µM
CCOc1cccc2c3ccnc(C4=C[C@@]5(O)CC/C=C\CCCCN6CCC4[C@]4(C[C@@H]7/C=C\CCCCN7[C@H]45)C6)c3n(CC)c12 (stereo not given in full) [9-N-ETHYL-8-ETHOXY-MANZAMINE A],10.4 µM,78%,–
Oc1ccc2[nH]c3c(C4=C[C@@]5(O)CC/C=C\CCCCN6CCC4[C@]4(C[C@@H]7/C=C\CCCCN7[C@H]45)C6)nccc3c2c1 (stereo not given in full),16.6 µM,74.3%,–
CC(=O)Nc1nc(C)c(S(=O)(=O)Oc2cccc3c2[nH]c2c(C4=C[C@@]5(O)CC/C=C\CCCCN6CCC4[C@]4(C[C@@H]7CCC(=O)CCCN7[C@H]45)C6)nccc23)s1 (stereo not given in full),8.5 µM,78.8%,–
CC(C)COc1cccc2c3ccnc(C4=C[C@@]5(O)CC/C=C\CCCCN6CCC4[C@]4(C[C@@H]7/C=C\CCCCN7[C@H]45)C6)c3n(CC(C)C)c12 (stereo not given in full),–,24.2%,–
Oc1cccc2c1[nH]c1c(C3=C[C@@]4(O)CCCCCCCCN5CCC3[C@]3(C[C@@H]6CCCCCCN6[C@H]34)C5)nccc12 (stereo not given in full),–,29%,–
COC(=O)CCCCn1c2ccccc2c2ccnc(C3=C[C@@]4(O)CC/C=C\CCCCN5CCC3[C@]3(C[C@@H]6/C=C\CCCCN6[C@H]34)C5)c21 (stereo not given in full),–,3%,–
Cc1ccc(S(=O)(=O)Oc2cccc3c2[nH]c2c(C4=C[C@@]5(O)CC/C=C\CCCCN6CCC4[C@]4(C[C@H]7/C=C\CCCCN7[C@H]45)C6)nccc23)cc1 (stereo not given in full),–,80.4%,–
O=C1CCCN2[C@@H](CC1)C[C@]13CN4CCCC/C=C\CC[C@](O)(C=C(c5nccc6c5[nH]c5c(OS(=O)(=O)c7ccc(Br)cc7)cccc56)C1CC4)[C@H]23 (stereo not given in full),23 µM,63%,–
"CC(=O)Oc1cccc2c1[nH]c1c(C3=C/C4=C/C/C=C\CCCCN5CCC3[C@]3(C[C@@H]6/C=C\CCCCN6[C@@H]43)C5)nccc12 (stereo not given in full) [12,13-DEHYDRO-8-O-ACETYLMANZAMINE A]",4.8 µM,79.1%,–
"C1=C(c2nccc3c2[nH]c2ccccc23)C2CCN3CCCC/C=C\C/C=C/1[C@@H]1N4CCCC/C=C\[C@H]4C[C@]21C3 (stereo not given in full) [12,13-DEHYDROMANZAMINE A]",5.4 µM,71.2%,–
COc1cccc2c3ccnc(C4=C[C@@]5(O)CC/C=C\CCCCN6CCC4[C@]4(C[C@@H]7/C=C\CCCCN7[C@H]45)C6)c3n(C)c12 (stereo not given in full),–,72.4%,–
CCCCCCCCCCCCn1c2ccccc2c2ccnc(C3=C[C@@]4(O)CC/C=C\CCCCN5CC[C@@H]3[C@]3(C[C@@H]6/C=C\CCCCN6[C@H]34)C5)c21,–,0%,–
O[C@]12C=C(c3nccc4c3[nH]c3ccccc34)[C@@H]3CCN(CCCCCCCC1)C[C@@]31C[C@@H]3CCCCCCN3[C@H]12,–,0%,–
O[C@]12C=C(c3nccc4c3[nH]c3ccccc34)C3CCN(CCCC/C=C\CC1)C[C@@]31C[C@]34CC[C@H](CCCN3[C@H]12)O4 (stereo not given in full),–,88.4%,–
